Measured values published in ChEMBL document CHEMBL4152382, “Discovery of Tarantula Venom-Derived NaV1.7-Inhibitory JzTx-V Peptide 5-Br-Trp24 Analogue AM-6120 with Systemic Block of Histamine-Induced Pruritis” (J Med Chem, 2018).

Tests used:
Mus musculus [1] = assay: In vivo inhibition of Nav1.7 in C57/BL6 mouse model of histamine-induced pruritis assessed as reduction in scratching bouts at 10 mg/kg, […] dosed 2 hrs before histamine challenge and measured for 15 mins relative to control; format: functional
[2] = molecular target: Sodium channel protein type 4 subunit alpha (Homo sapiens, UniProt P35499); assay: Inhibition of human Nav1.4 expressed in HEK293 cells at holding potential of -125 mV […] by patchxpress-based electrophysiology assay; format: cell-based
Chain of Sodium channel protein type 4 subunit alpha (P35499 whole entry): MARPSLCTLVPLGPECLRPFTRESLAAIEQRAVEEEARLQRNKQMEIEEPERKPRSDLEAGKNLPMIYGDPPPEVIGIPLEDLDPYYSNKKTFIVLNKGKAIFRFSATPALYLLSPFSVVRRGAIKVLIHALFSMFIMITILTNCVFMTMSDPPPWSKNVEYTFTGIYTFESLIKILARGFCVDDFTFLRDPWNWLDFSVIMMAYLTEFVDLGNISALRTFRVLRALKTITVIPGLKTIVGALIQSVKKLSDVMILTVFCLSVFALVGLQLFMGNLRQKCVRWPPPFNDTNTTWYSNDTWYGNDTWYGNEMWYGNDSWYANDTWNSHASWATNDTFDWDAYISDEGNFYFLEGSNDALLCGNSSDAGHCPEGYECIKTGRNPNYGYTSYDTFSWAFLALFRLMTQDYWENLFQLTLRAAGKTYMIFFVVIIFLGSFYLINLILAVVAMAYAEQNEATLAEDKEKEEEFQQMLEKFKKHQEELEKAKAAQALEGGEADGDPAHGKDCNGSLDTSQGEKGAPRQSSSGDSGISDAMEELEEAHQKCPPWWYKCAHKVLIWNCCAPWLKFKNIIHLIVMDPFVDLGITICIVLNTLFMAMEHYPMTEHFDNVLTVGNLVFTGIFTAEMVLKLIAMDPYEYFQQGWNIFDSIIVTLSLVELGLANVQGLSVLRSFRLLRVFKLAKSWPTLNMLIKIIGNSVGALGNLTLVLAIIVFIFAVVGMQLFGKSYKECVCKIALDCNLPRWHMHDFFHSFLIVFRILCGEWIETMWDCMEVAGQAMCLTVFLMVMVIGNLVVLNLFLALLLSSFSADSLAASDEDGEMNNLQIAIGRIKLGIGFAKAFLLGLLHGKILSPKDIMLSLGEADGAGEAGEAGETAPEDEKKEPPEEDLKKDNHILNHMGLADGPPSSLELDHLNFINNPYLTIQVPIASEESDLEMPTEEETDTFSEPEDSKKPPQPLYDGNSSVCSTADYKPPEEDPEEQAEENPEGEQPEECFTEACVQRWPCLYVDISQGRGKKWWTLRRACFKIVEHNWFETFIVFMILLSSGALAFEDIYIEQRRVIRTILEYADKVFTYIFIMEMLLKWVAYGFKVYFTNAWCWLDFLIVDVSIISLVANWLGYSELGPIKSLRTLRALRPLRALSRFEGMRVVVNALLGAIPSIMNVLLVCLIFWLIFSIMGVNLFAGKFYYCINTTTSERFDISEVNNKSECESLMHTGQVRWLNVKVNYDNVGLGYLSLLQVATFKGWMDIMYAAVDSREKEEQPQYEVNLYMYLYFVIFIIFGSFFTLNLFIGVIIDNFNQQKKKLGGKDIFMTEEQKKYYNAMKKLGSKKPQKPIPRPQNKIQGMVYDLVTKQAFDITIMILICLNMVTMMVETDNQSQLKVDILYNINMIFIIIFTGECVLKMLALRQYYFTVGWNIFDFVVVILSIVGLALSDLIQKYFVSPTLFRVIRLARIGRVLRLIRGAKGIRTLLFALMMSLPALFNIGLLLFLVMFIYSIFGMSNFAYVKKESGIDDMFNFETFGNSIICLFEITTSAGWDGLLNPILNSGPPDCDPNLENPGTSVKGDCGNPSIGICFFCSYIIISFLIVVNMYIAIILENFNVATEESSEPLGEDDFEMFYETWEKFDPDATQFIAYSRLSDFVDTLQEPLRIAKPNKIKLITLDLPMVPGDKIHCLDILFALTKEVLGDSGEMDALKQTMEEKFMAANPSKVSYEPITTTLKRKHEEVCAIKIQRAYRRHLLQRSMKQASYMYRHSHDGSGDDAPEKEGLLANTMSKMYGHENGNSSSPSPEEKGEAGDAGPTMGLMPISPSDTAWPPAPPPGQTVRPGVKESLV

[3] = molecular target: Sodium channel protein type 9 subunit alpha (Homo sapiens, UniProt Q15858); assay: Inhibition of human Nav1.7 expressed in HEK293 cells at holding potential of -125 mV […] by patchxpress-based electrophysiology assay; format: cell-based
Chain of Sodium channel protein type 9 subunit alpha (Q15858 whole entry): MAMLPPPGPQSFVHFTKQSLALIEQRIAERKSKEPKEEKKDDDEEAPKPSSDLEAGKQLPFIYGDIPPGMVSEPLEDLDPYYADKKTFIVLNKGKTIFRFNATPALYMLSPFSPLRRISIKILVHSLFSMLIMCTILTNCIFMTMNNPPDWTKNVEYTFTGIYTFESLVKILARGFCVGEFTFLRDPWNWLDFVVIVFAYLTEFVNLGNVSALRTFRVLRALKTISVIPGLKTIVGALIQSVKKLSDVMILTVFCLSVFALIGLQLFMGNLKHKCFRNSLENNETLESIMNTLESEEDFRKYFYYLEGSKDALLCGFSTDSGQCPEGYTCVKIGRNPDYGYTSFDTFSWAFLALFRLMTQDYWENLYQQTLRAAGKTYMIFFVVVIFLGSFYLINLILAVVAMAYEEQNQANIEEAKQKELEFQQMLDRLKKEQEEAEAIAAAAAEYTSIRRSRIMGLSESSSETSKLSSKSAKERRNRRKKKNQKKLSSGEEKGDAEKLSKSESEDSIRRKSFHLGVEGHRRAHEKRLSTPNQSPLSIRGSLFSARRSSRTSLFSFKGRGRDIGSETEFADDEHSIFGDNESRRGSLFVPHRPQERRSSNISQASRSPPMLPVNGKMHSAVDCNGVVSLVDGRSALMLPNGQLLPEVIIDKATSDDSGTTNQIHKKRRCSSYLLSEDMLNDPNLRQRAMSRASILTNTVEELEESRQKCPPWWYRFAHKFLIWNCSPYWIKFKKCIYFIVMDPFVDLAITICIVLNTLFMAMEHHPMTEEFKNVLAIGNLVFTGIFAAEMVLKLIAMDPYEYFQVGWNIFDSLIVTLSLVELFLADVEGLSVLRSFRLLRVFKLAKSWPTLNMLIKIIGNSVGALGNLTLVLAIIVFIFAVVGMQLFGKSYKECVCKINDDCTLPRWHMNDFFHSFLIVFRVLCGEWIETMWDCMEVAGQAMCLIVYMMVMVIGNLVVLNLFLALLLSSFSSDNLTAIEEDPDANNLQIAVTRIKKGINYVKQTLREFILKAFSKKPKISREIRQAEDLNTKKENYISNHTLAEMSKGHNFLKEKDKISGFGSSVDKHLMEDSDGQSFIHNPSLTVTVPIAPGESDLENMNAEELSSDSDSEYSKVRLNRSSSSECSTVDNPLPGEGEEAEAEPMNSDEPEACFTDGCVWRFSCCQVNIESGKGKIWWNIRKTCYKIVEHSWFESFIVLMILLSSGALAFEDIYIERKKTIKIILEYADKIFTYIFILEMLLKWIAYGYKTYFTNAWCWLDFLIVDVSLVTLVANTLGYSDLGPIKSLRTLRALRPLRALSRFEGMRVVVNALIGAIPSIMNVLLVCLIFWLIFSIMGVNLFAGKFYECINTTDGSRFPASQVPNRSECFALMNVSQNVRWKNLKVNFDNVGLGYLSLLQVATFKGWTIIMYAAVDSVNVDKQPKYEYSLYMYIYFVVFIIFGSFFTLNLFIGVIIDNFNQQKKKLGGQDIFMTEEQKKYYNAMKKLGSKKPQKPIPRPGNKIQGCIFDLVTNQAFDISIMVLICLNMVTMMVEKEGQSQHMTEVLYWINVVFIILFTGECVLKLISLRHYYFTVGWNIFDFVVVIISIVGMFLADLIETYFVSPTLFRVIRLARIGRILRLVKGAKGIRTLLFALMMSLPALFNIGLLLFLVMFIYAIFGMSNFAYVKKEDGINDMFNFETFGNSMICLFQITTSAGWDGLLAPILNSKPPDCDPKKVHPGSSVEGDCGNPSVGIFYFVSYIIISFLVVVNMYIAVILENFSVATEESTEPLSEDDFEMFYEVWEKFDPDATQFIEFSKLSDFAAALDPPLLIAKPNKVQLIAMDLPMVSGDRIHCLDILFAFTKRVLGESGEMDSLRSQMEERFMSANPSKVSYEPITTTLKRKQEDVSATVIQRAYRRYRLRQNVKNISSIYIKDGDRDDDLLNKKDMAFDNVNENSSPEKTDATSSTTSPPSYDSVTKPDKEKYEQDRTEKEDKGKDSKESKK

Mus musculus [4] = assay: Volume of distribution at steady state in C57/BL6 mouse at 2 mg/kg, sc by LC-MS/MS analysis; format: ADME, organism-based; conditions: in vivo
In short: (§1)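 Male C57Bl/6 mice, n = 3 per time point, given a single 2 mg/kg subcutaneous dose. Plasma levels were quantified by LC-MS/MS over time, and pharmacokinetic parameters were derived from the plasma profiles. Data are reported as mean ± SEM for each time point.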

[5] = molecular target: Sodium channel protein type 8 subunit alpha (Homo sapiens, UniProt Q9UQD0); assay: Inhibition of human Nav1.6 expressed in HEK293 cells at holding potential of -125 mV […] by patchxpress-based electrophysiology assay; format: cell-based
[6] = molecular target: Sodium channel protein type 10 subunit alpha (Homo sapiens, UniProt Q9Y5Y9); assay: Inhibition of human Nav1.8 expressed in HEK293 cells after 10 mins by patchxpress-based electrophysiology; format: cell-based
[7] = Tmax in C57/BL6 mouse at 2 mg/kg, sc by LC-MS/MS analysis; format: ADME, organism-based; conditions: in vivo; in short: as §1
[8] = Half life in C57/BL6 mouse at 2 mg/kg, sc by LC-MS/MS analysis; format: ADME, organism-based; conditions: in vivo; in short: as §1
[9] = AUCt in C57/BL6 mouse at 2 mg/kg, sc by LC-MS/MS analysis; format: ADME, organism-based; conditions: in vivo; in short: as §1
[10] = Plasma concentration in C57/BL6 mouse at 2 mg/kg, sc after 30 mins by LC-MS/MS analysis; format: ADME, organism-based; conditions: in vivo, 0.5 h; in short: as §1
[11] = Apparent […] clearance in C57/BL6 mouse at 2 mg/kg, sc by LC-MS/MS analysis; format: ADME, organism-based; conditions: in vivo; in short: as §1
[12] = molecular target: Sodium channel protein type 5 subunit alpha (Homo sapiens, UniProt Q14524); assay: Inhibition of human Nav1.5 expressed in HEK293 cells at holding potential of […] after 10 mins by patchxpress-based electrophysiology assay; format: cell-based
[13] = MRT in C57/BL6 mouse at 2 mg/kg, sc by LC-MS/MS analysis; format: ADME, organism-based; conditions: in vivo; in short: as §1
[14] = Cmax in C57/BL6 mouse at 2 mg/kg, sc by LC-MS/MS analysis; format: ADME, organism-based; set-up: dose 2 mg/kg, route subcutaneous; conditions: in vivo; in short: as §1

CN(C)CCOC(c1ccccc1)c1ccccc1 [DIPHENHYDRAMINE]
inhibition in vivo at 10 mg/kg (Mus musculus [1]): 89.7%

C#CC[C@H](NC(=O)[C@@H](N)CCC(=O)O)C(=O)N[C@H]1CSSC[C@@H]2NC(=O)[C@@H]3CSSC[C@@H](C(=O)N[C@@H](CCCNC(=N)N)C(=O)N[C@@H](CCCCN)C(=O)N[C@@H](CCC(=O)O)C(=O)N[C@H](C(N)=O)[C@@H](C)CC)NC(=O)[C@H](Cc4c[nH]c5ccc(Br)cc45)NC(=O)[C@H](CC(C)C)NC(=O)[C@H](CCCCN)NC(=O)[C@H](CSSC[C@H](NC(=O)[C@H]([C@@H](C)O)NC(=O)[C@H](Cc4c[nH]c5ccccc45)NC(=O)[C@H](CCCC)NC(=O)[C@H](Cc4c[nH]c5ccccc45)NC(=O)[C@H](CCCCN)NC(=O)[C@H](CCC(N)=O)NC1=O)C(=O)N[C@@H](CC(=O)O)C(=O)N[C@@H](CO)C(=O)N[C@@H](CCCCN)C(=O)N[C@@H](CCCNC(=N)N)C(=O)N[C@@H](CCC(=O)O)C(=O)N3)NC(=O)[C@H](CCCNC(=N)N)NC(=O)[C@H](CC(C)C)NC(=O)CNC(=O)[C@H](CCC(=O)O)NC2=O
IC50 [2]: 182 nM
IC50 [3]: 1.3 nM

C#CC[C@H](N)C(=O)N[C@@H](Cc1ccc(O)cc1)C(=O)N[C@H]1CSSC[C@@H]2NC(=O)[C@@H]3CSSC[C@@H](C(=O)N[C@@H](CCCNC(=N)N)C(=O)N[C@@H](CCCCN)C(=O)N[C@@H](CCC(=O)O)C(=O)N[C@@H](Cc4c[nH]c5ccccc45)C(N)=O)NC(=O)[C@H](Cc4c[nH]c5ccccc45)NC(=O)[C@H](CC(C)C)NC(=O)[C@H](CCCCN)NC(=O)[C@H](CSSC[C@H](NC(=O)[C@H]([C@@H](C)O)NC(=O)[C@H](Cc4c[nH]c5ccccc45)NC(=O)[C@H](CCCC)NC(=O)[C@H](Cc4c[nH]c5ccccc45)NC(=O)[C@H](CCCCN)NC(=O)[C@H](CCC(N)=O)NC1=O)C(=O)N[C@@H](CC(=O)O)C(=O)N[C@@H](CO)C(=O)N[C@@H](CCCCN)C(=O)N[C@@H](CCCNC(=N)N)C(=O)N[C@@H](C)C(=O)N3)NC(=O)[C@H](CCCNC(=N)N)NC(=O)[C@H](CC(C)C)NC(=O)CNC(=O)[C@H](CCC(=O)O)NC2=O
IC50 [2]: 92 nM
IC50 [3]: 0.2 nM

C#CC[C@H](N)C(=O)N[C@@H](Cc1ccc(O)cc1)C(=O)N[C@H]1CSSC[C@@H]2NC(=O)[C@@H]3CSSC[C@@H](C(=O)N[C@@H](CCCNC(=N)N)C(=O)N[C@@H](CCCCN)C(=O)N[C@@H](CCC(=O)O)C(=O)N[C@H](C(N)=O)[C@@H](C)CC)NC(=O)[C@H](Cc4c[nH]c5ccc(Br)cc45)NC(=O)[C@H](CC(C)C)NC(=O)[C@H](CCCCN)NC(=O)[C@H](CSSC[C@H](NC(=O)[C@H]([C@@H](C)O)NC(=O)[C@H](Cc4c[nH]c5ccccc45)NC(=O)[C@H](CCCC)NC(=O)[C@H](Cc4c[nH]c5ccccc45)NC(=O)[C@H](CCCCN)NC(=O)[C@H](CCC(N)=O)NC1=O)C(=O)N[C@@H](CC(=O)O)C(=O)N[C@@H](CO)C(=O)N[C@@H](CCCCN)C(=O)N[C@@H](CCCNC(=N)N)C(=O)N[C@@H](C)C(=O)N3)NC(=O)[C@H](CCCNC(=N)N)NC(=O)[C@H](CC(C)C)NC(=O)CNC(=O)[C@H](CCC(=O)O)NC2=O
Vdss (Mus musculus [4]): 0.547 L/kg
IC50 [5]: 66 nM
IC50 [6]: 509 nM
Tmax [7]: 0.5 h
half-life [8]: 2.38 h
AUC(0-t) [9]: 3.44 µM·h
Drug uptake [10]: Active
CL/F [11]: 2.57 mL/min/kg
IC50 [2]: 53 nM
IC50 [3]: 0.26 nM
IC50 [12]: 260 nM
MRT [13]: 3.55 h
Cmax [14]: 892 nM

C#CC[C@H](NC(=O)[C@@H](N)CCC(=O)O)C(=O)N[C@H]1CSSC[C@@H]2NC(=O)[C@@H]3CSSC[C@@H](C(=O)N[C@@H](CCCNC(=N)N)C(=O)N[C@@H](CCCCN)C(=O)N[C@@H](CCC(=O)O)C(=O)N[C@H](C(N)=O)[C@@H](C)CC)NC(=O)[C@H](Cc4c[nH]c5ccc(Br)cc45)NC(=O)[C@H](CC(C)C)NC(=O)[C@H](CCCCN)NC(=O)[C@H](CSSC[C@H](NC(=O)[C@H]([C@@H](C)O)NC(=O)[C@H](Cc4c[nH]c5ccccc45)NC(=O)[C@H](CCCC)NC(=O)[C@H](Cc4c[nH]c5ccccc45)NC(=O)[C@H](CCCCN)NC(=O)[C@H](CCC(N)=O)NC1=O)C(=O)N[C@@H](CC(=O)O)C(=O)N[C@@H](CCC(=O)O)C(=O)N[C@@H](CCCCN)C(=O)N[C@@H](CCCNC(=N)N)C(=O)N[C@@H](C)C(=O)N3)NC(=O)[C@H](CCCNC(=N)N)NC(=O)[C@H](CC(C)C)NC(=O)CNC(=O)[C@H](CCC(=O)O)NC2=O
IC50 [2]: 89 nM
IC50 [3]: 2.5 nM

C#CC[C@H](N)C(=O)N[C@@H](Cc1ccc(O)cc1)C(=O)N[C@H]1CSSC[C@@H]2NC(=O)[C@@H]3CSSC[C@@H](C(=O)N[C@@H](CCCNC(=N)N)C(=O)N[C@@H](CCCCN)C(=O)N[C@@H](CCC(=O)O)C(=O)N[C@H](C(N)=O)[C@@H](C)CC)NC(=O)[C@H](Cc4c[nH]c5cc(Br)ccc45)NC(=O)[C@H](CC(C)C)NC(=O)[C@H](CCCCN)NC(=O)[C@H](CSSC[C@H](NC(=O)[C@H]([C@@H](C)O)NC(=O)[C@H](Cc4c[nH]c5ccccc45)NC(=O)[C@H](CCCC)NC(=O)[C@H](Cc4c[nH]c5ccccc45)NC(=O)[C@H](CCCCN)NC(=O)[C@H](CCC(N)=O)NC1=O)C(=O)N[C@@H](CC(=O)O)C(=O)N[C@@H](CO)C(=O)N[C@@H](CCCCN)C(=O)N[C@@H](CCCNC(=N)N)C(=O)N[C@@H](C)C(=O)N3)NC(=O)[C@H](CCCNC(=N)N)NC(=O)[C@H](CC(C)C)NC(=O)CNC(=O)[C@H](CCC(=O)O)NC2=O
IC50 [2]: 39 nM
IC50 [3]: 8.9 nM

C#CC[C@H](N)C(=O)N[C@@H](Cc1ccc(O)cc1)C(=O)N[C@H]1CSSC[C@@H]2NC(=O)[C@@H]3CSSC[C@@H](C(=O)N[C@@H](CCCNC(=N)N)C(=O)N[C@@H](CCCCN)C(=O)N[C@@H](CCC(=O)O)C(=O)N[C@@H](CCc4ccccc4)C(N)=O)NC(=O)[C@H](Cc4c[nH]c5ccccc45)NC(=O)[C@H](CC(C)C)NC(=O)[C@H](CCCCN)NC(=O)[C@H](CSSC[C@H](NC(=O)[C@H]([C@@H](C)O)NC(=O)[C@H](Cc4c[nH]c5ccccc45)NC(=O)[C@H](CCCC)NC(=O)[C@H](Cc4c[nH]c5ccccc45)NC(=O)[C@H](CCCCN)NC(=O)[C@H](CCC(N)=O)NC1=O)C(=O)N[C@@H](CC(=O)O)C(=O)N[C@@H](CO)C(=O)N[C@@H](CCCCN)C(=O)N[C@@H](CCCNC(=N)N)C(=O)N[C@@H](C)C(=O)N3)NC(=O)[C@H](CCCNC(=N)N)NC(=O)[C@H](CC(C)C)NC(=O)CNC(=O)[C@H](CCC(=O)O)NC2=O
IC50 [2]: 23 nM
IC50 [3]: 0.3 nM

C#CC[C@H](N)C(=O)N[C@@H](Cc1ccc(O)cc1)C(=O)N[C@H]1CSSC[C@@H]2NC(=O)[C@@H]3CSSC[C@@H](C(=O)N[C@@H](CCCNC(=N)N)C(=O)N[C@@H](CCCCN)C(=O)N[C@@H](CCC(=O)O)C(=O)N[C@H](C(N)=O)[C@@H](C)CC)NC(=O)[C@H](Cc4c[nH]c5ccc(Cl)cc45)NC(=O)[C@H](CC(C)C)NC(=O)[C@H](CCCCN)NC(=O)[C@H](CSSC[C@H](NC(=O)[C@H]([C@@H](C)O)NC(=O)[C@H](Cc4c[nH]c5ccccc45)NC(=O)[C@H](CCCC)NC(=O)[C@H](Cc4c[nH]c5ccccc45)NC(=O)[C@H](CCCCN)NC(=O)[C@H](CCC(N)=O)NC1=O)C(=O)N[C@@H](CC(=O)O)C(=O)N[C@@H](CO)C(=O)N[C@@H](CCCCN)C(=O)N[C@@H](CCCNC(=N)N)C(=O)N[C@@H](C)C(=O)N3)NC(=O)[C@H](CCCNC(=N)N)NC(=O)[C@H](CC(C)C)NC(=O)CNC(=O)[C@H](CCC(=O)O)NC2=O
IC50 [2]: 23 nM
IC50 [3]: 3.1 nM
